From PMC2925318 (Tetrahedron, 2010)
pIC50: −log10 of the molar value.

Molecular target: Concanavalin A (Con A) (Canavalia ensiformis, UniProt P02866)
Type: binding
In short: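 Gold chip with mixed carboxyl/hydroxyl dithiol monolayer, aminoethoxyethyl mannoside coupled by EDC/NHS; hydroxyl-only reference flowcell. Con A (2 μM monomer) mixed 1:1 with test compound, equilibrated ≥1 h, then injected at 10 μL/min in 10 mM PBS pH 7.4, 25 °C. Methyl-mannose/HCl regeneration. Glycodendrimers run in triplicate, 2-fold series 50 μg/mL–39 ng/mL. Double-referenced equilibrium responses were fitted to a four-parameter logistic to give IC50.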

Sequence of Concanavalin A (Con A) (P02866 164-281 limits assumed): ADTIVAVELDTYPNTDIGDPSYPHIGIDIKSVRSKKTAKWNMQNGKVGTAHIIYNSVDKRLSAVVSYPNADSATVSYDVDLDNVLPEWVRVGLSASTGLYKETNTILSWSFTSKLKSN
Sequence of Concanavalin A (Con A) (P02866 30-148 limits assumed): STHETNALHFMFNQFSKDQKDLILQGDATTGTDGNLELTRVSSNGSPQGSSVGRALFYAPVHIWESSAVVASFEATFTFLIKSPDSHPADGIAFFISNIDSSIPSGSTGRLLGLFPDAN

## CO[C@H]1O[C@H](CO)[C@@H](O)[C@H](O)[C@@H]1O [Methyl mannose]
  pIC50: 3.62
